Columns and labels:
H460^R231Q cells = assay: Cell proliferation assay; type: cell-based, human; conditions: for IC50: Homo sapiens, 72 h, read-out: H460^R231Q (IC50, μmol/L)
Procedure, shortened: (§1)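 Human NCI-H460 NSCLC cells engineered to express wild-type or R231Q DOT1L (aa 1–416) were grown in RPMI 1640 with 10% FBS. Cells were seeded in 96-well plates and exposed to a range of test compound concentrations for 72 h at 37 °C, 5% CO₂. Growth was read by CCK-8 on a plate reader, and IC50 values were derived from the dose–response.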

H460^WT cells = assay: Cell proliferation assay; type: cell-based; conditions: Homo sapiens, 72 h, read-out: H460^WT (IC50, μmol/L)
Procedure, shortened: as §1

[1] = test system: DOT1L^R231Q mediated H3K79me2 level in H460^R231Q cells; assay: Quantitative Western blot analysis of H3K79me2 level in H460^R231Q cells; type: cell-based, human
Procedure, shortened: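 H460^R231Q cells were treated with test compound, and histones were extracted with a total histone extraction kit; protein was quantified by BCA. Extracts were resolved on 8–15% SDS-PAGE, transferred to PVDF and probed for H3K79me2 and histone H3, with ECL/X-ray film detection. Band densities were quantified, and H3K79me2 was normalised to H3. The dimethylation index was the compound value divided by the SGC0946 (positive control) value.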

[2] = cited from earlier work
DOT1L^WT = DOT1L^WT (Homo sapiens, UniProt Q8TEK3); assay: DOT1L^WT methyltransferase assay; type: biochemical
Procedure, shortened: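 Commercial wild-type DOT1L was preincubated with test compound, 1% DMSO vehicle or SGC0946 positive control for 15 min at 25 °C. Nucleosomes plus SAM were added for 60 min, then detection buffer for 10 min, then anti-SAH-Lumi4-Tb and SAH-d2 for 60 min, all at 25 °C. The TR-FRET 665/620 nm ratio was read. % inhibition was scaled between vehicle and positive control; dose–response in duplicate, fitted for IC50.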

[3] = test system: H3K27me3, H3K9me2, H3K4me1 and H3K36me2 levels; assay: WB analysis of common histone H3 modifications in H460^R231Q cells; type: cell-based, human; conditions: Fig. 7
Procedure, shortened: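 H460^R231Q cells were treated with test compound alongside an SGC0946 positive control. Histone extracts (or RIPA lysates with protease/phosphatase inhibitors) were quantified by BCA, separated on 8–15% SDS-PAGE and blotted to PVDF. Blots were probed for H3K27me3, H3K9me2, H3K4me1 and H3K36me2 and detected by ECL on X-ray film. Membranes were stripped and reprobed for proteins of similar size.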

H460^R231Q = conditions: R231Q group, in vivo; cited from earlier work
H460^WT = conditions: WT group, in vivo; cited from earlier work

DOT1L^WT, sequence (Q8TEK3 whole entry): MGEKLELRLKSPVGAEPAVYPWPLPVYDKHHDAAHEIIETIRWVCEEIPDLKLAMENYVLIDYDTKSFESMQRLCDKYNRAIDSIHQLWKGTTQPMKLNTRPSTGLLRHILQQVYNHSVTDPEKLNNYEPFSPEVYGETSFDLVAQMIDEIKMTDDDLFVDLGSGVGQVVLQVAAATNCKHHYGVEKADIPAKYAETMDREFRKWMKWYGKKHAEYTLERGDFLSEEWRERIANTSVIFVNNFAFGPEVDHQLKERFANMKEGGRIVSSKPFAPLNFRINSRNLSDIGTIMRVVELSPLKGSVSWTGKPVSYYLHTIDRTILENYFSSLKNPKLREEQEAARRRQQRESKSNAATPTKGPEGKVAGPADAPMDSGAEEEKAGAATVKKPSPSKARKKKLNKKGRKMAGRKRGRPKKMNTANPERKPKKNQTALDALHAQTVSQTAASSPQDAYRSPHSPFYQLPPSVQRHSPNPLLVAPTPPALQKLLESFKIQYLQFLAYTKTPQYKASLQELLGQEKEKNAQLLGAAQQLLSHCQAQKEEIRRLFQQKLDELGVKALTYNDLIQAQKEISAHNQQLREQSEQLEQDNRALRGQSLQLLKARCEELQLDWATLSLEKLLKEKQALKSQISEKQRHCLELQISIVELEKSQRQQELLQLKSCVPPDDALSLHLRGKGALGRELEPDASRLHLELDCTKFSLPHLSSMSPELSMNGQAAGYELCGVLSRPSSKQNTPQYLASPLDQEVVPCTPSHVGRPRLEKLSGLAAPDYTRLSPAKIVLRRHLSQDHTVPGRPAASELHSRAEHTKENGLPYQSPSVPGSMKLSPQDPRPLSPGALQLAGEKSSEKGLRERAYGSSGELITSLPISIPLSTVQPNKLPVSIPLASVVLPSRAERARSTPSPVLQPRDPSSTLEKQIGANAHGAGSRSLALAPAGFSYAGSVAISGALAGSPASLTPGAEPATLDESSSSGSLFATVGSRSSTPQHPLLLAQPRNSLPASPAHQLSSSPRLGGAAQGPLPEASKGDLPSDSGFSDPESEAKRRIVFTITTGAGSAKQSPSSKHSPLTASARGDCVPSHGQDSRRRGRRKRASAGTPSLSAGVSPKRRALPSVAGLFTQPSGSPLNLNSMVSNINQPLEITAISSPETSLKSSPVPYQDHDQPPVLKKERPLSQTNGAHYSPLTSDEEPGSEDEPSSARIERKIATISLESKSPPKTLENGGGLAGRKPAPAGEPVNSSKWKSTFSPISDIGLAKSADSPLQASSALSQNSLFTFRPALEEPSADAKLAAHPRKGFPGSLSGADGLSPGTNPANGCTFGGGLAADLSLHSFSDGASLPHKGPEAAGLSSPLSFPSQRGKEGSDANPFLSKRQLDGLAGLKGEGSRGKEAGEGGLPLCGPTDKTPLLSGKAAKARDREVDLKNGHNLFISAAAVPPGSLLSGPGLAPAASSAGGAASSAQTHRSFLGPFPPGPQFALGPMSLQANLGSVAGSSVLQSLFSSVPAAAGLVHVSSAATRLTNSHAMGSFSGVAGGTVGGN

Compound	IC50 (H460^R231Q cells) [µmol/L]	other results
CC(C)N(C[C@H]1O[C@@H](n2cnc3c(N)ncnc32)[C@H](O)[C@@H]1O)C1CC2CN(C(=O)Nc3ccc(C(C)(C)C)cc3)CC2C1 (some centres unmarked) [Compound 2]	40.1 ± 3.73	IC50 (H460^WT cells): > 100 µmol/L
COc1ccc(CN2CC3CC(N(C[C@H]4O[C@@H](n5cnc6c(N)ncnc65)[C@H](O)[C@@H]4O)C(C)C)CC3C2)cc1Br (some centres unmarked) [Compound 8]	85.8 ± 6.87	IC50 (H460^WT cells): > 100 µmol/L
CC(C)N(C[C@H]1O[C@@H](n2cnc3c(N)ncnc32)[C@H](O)[C@@H]1O)C1CC2CN(Cc3c(F)cc(Br)cc3F)CC2C1 (some centres unmarked) [Compound 11]	68.2 ± 3.03	IC50 (H460^WT cells): > 100 µmol/L
CC(C)N(CCC1CC2CN(C(=O)Nc3ccc(C(C)(C)C)cc3)CC2C1)C[C@H]1O[C@@H](n2cnc3c(N)ncnc32)[C@H](O)[C@@H]1O (some centres unmarked) [Compound 12]	> 100	–
CC(C)N(CCC1CC2CN(C(=O)Nc3ccc(NC(=O)C(C)(C)C)cc3)CC2C1)C[C@H]1O[C@@H](n2cnc3c(N)ncnc32)[C@H](O)[C@@H]1O (some centres unmarked) [Compound 14]	> 100	–
CC(C)N(CCC1CC2CN(Cc3ccc(F)c(F)c3)CC2C1)C[C@H]1O[C@@H](n2cnc3c(N)ncnc32)[C@H](O)[C@@H]1O (some centres unmarked) [Compound 17]	82 ± 3.25	–
CC(C)(C)C(=O)Nc1ccc(NC(=O)N2CC3CC(N(CC(=O)NC4CC4)C[C@H]4O[C@@H](n5cnc6c(N)ncnc65)[C@H](O)[C@@H]4O)CC3C2)cc1 (some centres unmarked) [Compound 20]	52.7 ± 2.99	–
CN(C[C@H]1O[C@@H](n2cnc3c(N)ncnc32)[C@H](O)[C@@H]1O)C1CCN(Cc2nc3cc(NC(=O)C(C)(C)C)ccc3[nH]2)CC1 [Compound 23]	34.8 ± 1.92	–
CC1CCN(C(=O)CN(C[C@H]2O[C@@H](n3cnc4c(N)ncnc43)[C@H](O)[C@@H]2O)C2CCN(Cc3nc4ccc(NC(=O)C(C)(C)C)cc4[nH]3)CC2)CC1 [Compound 27]	46.7 ± 3.7	–
CC(C)(C)C(=O)Nc1ccc2nc(CN3CCC(N(CC(=O)N4CCC(O)CC4)C[C@H]4O[C@@H](n5cnc6c(N)ncnc65)[C@H](O)[C@@H]4O)CC3)[nH]c2c1 [Compound 28]	22.5 ± 1.81	–
CC(C)NC(=O)CCN(C[C@H]1O[C@@H](n2cnc3c(N)ncnc32)[C@H](O)[C@@H]1O)C1CCN(Cc2nc3cc(NC(=O)C(C)(C)C)ccc3[nH]2)CC1 [Compound 33]	73 ± 5.07	–
CC(C)(C)C(=O)Nc1ccc2[nH]c(CN3CCC(N(CCC(=O)N4CCSCC4)C[C@H]4O[C@@H](n5cnc6c(N)ncnc65)[C@H](O)[C@@H]4O)CC3)nc2c1 [Compound 35]	18.6 ± 0.94	–
CCN1CCN(CCCN(C[C@H]2O[C@@H](n3cnc4c(N)ncnc43)[C@H](O)[C@@H]2O)C2CCN(Cc3nc4cc(NC(=O)C(C)(C)C)ccc4[nH]3)CC2)CC1 [Compound 39]	27.6 ± 1.31	fold decreased activity against H460^R231Q cells (H460^R231Q cells; versus 37): 4 fold
CC(C)N(C[C@H]1O[C@@H](n2cnc3c(N)ncnc32)[C@H](O)[C@@H]1O)[C@H]1C[C@@H](CCc2nc3cc(C(C)(C)C)ccc3[nH]2)C1 [EPZ5676]	–	clearance [2]: 68 mL/min/kg; oral bioavailability (F) [2]: 0%
CC(C)N(CCCNC(=O)Nc1ccc(C(C)(C)C)cc1)C[C@H]1O[C@@H](n2cc(Br)c3c(N)ncnc32)[C@H](O)[C@@H]1O [SGC0946]	38 ± 5.24	IC50 (H460^WT cells): 9.18 ± 0.11 µmol/L; H3K79me2 level (WB of common histone H3 modifications) ([1]; H460^R231Q cells, Fig. 7): decrease; IC50 (DOT1L^WT): 0.0184 µM; H3K27me3, H3K9me2, H3K4me1 and H3K36me2 levels [3]: remained relatively unchanged; TGI (H460^R231Q): 26.5%; TGI (H460^WT): 44.4%

More lines, main results first:

IC50 (H460^R231Q cells) [µmol/L]	Compound	other results
77.6 ± 3.18	CN(C[C@H]1O[C@@H](n2cnc3c(N)ncnc32)[C@H](O)[C@@H]1O)C1CC2CN(C(=O)Nc3ccc(C(C)(C)C)cc3)CC2C1 (some centres unmarked) [Compound 1]	IC50 (H460^WT cells): > 100 µmol/L
48.8 ± 2.76	CC(C)N(C[C@H]1O[C@@H](n2cnc3c(N)ncnc32)[C@H](O)[C@@H]1O)C1CC2CN(C(=O)Nc3ccc(Br)cc3)CC2C1 (some centres unmarked) [Compound 3]	IC50 (H460^WT cells): > 100 µmol/L
60 ± 5.84	COc1ccc(NC(=O)N2CC3CC(N(C[C@H]4O[C@@H](n5cnc6c(N)ncnc65)[C@H](O)[C@@H]4O)C(C)C)CC3C2)cc1 (some centres unmarked) [Compound 4]	IC50 (H460^WT cells): > 100 µmol/L
37.9 ± 3.09	CC(C)N(C[C@H]1O[C@@H](n2cnc3c(N)ncnc32)[C@H](O)[C@@H]1O)C1CC2CN(C(=O)Nc3ccc(NC(=O)C(C)(C)C)cc3)CC2C1 (some centres unmarked) [Compound 5]	IC50 (H460^WT cells): > 100 µmol/L; inhibitory activity against DOT1L^R231Q in WB assay ([1]; H3K79me2 level, H460^R231Q cells): moderate inhibitory activity
95.9 ± 4.26	COc1cc(CN2CC3CC(N(C[C@H]4O[C@@H](n5cnc6c(N)ncnc65)[C@H](O)[C@@H]4O)C(C)C)CC3C2)cc(OC)c1OC (some centres unmarked) [Compound 10]	IC50 (H460^WT cells): > 100 µmol/L
87.2 ± 7.63	CC(C)N(CCC1CC2CN(C(=O)Nc3ccc(Br)cc3)CC2C1)C[C@H]1O[C@@H](n2cnc3c(N)ncnc32)[C@H](O)[C@@H]1O (some centres unmarked) [Compound 13]	–
96.6 ± 5.07	CC(C)N(CCC1CC2CN(Cc3ccc(C#N)cc3)CC2C1)C[C@H]1O[C@@H](n2cnc3c(N)ncnc32)[C@H](O)[C@@H]1O (some centres unmarked) [Compound 16]	–
> 100	COC(=O)CN(C[C@H]1O[C@@H](n2cnc3c(N)ncnc32)[C@H](O)[C@@H]1O)C1CC2CN(C(=O)Nc3ccc(NC(=O)C(C)(C)C)cc3)CC2C1 (some centres unmarked) [Compound 19]	–
72.5 ± 4.5	CN(C)C(=O)CN(C[C@H]1O[C@@H](n2cnc3c(N)ncnc32)[C@H](O)[C@@H]1O)C1CC2CN(C(=O)Nc3ccc(NC(=O)C(C)(C)C)cc3)CC2C1 (some centres unmarked) [Compound 21]	–
44.6 ± 3.87	CC(C)(C)C(=O)Nc1ccc(NC(=O)N2CC3CC(N(CC(=O)N4CCSCC4)C[C@H]4O[C@@H](n5cnc6c(N)ncnc65)[C@H](O)[C@@H]4O)CC3C2)cc1 (some centres unmarked) [Compound 22]	–
94 ± 7.07	COC(=O)CN(C[C@H]1O[C@@H](n2cnc3c(N)ncnc32)[C@H](O)[C@@H]1O)C1CCN(Cc2nc3cc(NC(=O)C(C)(C)C)ccc3[nH]2)CC1 [Compound 24]	–
70 ± 2.44	CN(C)C(=O)CN(C[C@H]1O[C@@H](n2cnc3c(N)ncnc32)[C@H](O)[C@@H]1O)C1CCN(Cc2nc3cc(NC(=O)C(C)(C)C)ccc3[nH]2)CC1 [Compound 25]	–
46.7 ± 2.69	CC(C)(C)C(=O)Nc1ccc2nc(CN3CCC(N(CC(=O)N4CCCC4)C[C@H]4O[C@@H](n5cnc6c(N)ncnc65)[C@H](O)[C@@H]4O)CC3)[nH]c2c1 [Compound 26]	–
29.2 ± 1.63	CCN1CCN(C(=O)CN(C[C@H]2O[C@@H](n3cnc4c(N)ncnc43)[C@H](O)[C@@H]2O)C2CCN(Cc3nc4ccc(NC(=O)C(C)(C)C)cc4[nH]3)CC2)CC1 [Compound 29]	–
46.1 ± 3	CC(C)(C)C(=O)Nc1ccc2nc(CN3CCC(N(CC(=O)N4CCOCC4)C[C@H]4O[C@@H](n5cnc6c(N)ncnc65)[C@H](O)[C@@H]4O)CC3)[nH]c2c1 [Compound 30]	–
> 100	CC(C)(C)C(=O)Nc1ccc2nc(CN3CCC(N(CC(=O)NCc4ccco4)C[C@H]4O[C@@H](n5cnc6c(N)ncnc65)[C@H](O)[C@@H]4O)CC3)[nH]c2c1 [Compound 31]	–
96.5 ± 5.45	CC(C)(C)C(=O)Nc1ccc2[nH]c(CN3CCC(N(CCC(=O)NCC4CCCO4)C[C@H]4O[C@@H](n5cnc6c(N)ncnc65)[C@H](O)[C@@H]4O)CC3)nc2c1 (some centres unmarked) [Compound 32]	–
59.4 ± 4.38	CC(C)(C)C(=O)Nc1ccc2[nH]c(CN3CCC(N(CCC(=O)N4CCS(=O)(=O)CC4)C[C@H]4O[C@@H](n5cnc6c(N)ncnc65)[C@H](O)[C@@H]4O)CC3)nc2c1 [Compound 34]	–
8.76 ± 0.61	CC(C)(C)C(=O)Nc1ccc2[nH]c(CN3CCC(N(CCCN4CCC(O)CC4)C[C@H]4O[C@@H](n5cnc6c(N)ncnc65)[C@H](O)[C@@H]4O)CC3)nc2c1 [Compound 36]	H3K79me2 level mediated by DOT1L^R231Q ([1]; 5 μmol/L, WB): significantly reduced
43.1 ± 1.88	CC1CCN(CCCN(C[C@H]2O[C@@H](n3cnc4c(N)ncnc43)[C@H](O)[C@@H]2O)C2CCN(Cc3nc4cc(NC(=O)C(C)(C)C)ccc4[nH]3)CC2)CC1 [Compound 38]	–
55.3 ± 5.49	COC(=O)C1CCN(CCCN(C[C@H]2O[C@@H](n3cnc4c(N)ncnc43)[C@H](O)[C@@H]2O)C2CCN(Cc3nc4cc(NC(=O)C(C)(C)C)ccc4[nH]3)CC2)CC1 [Compound 40]	–
32.5 ± 3.56	COC1(OC)CCN(CCCN(C[C@H]2O[C@@H](n3cnc4c(N)ncnc43)[C@H](O)[C@@H]2O)C2CCN(Cc3nc4cc(NC(=O)C(C)(C)C)ccc4[nH]3)CC2)CC1 [Compound 41]	–
73.3 ± 3.18	CCN(CC)CCCN(C[C@H]1O[C@@H](n2cnc3c(N)ncnc32)[C@H](O)[C@@H]1O)C1CCN(Cc2nc3ccc(NC(=O)C(C)(C)C)cc3[nH]2)CC1 [Compound 42]	–
